These results are taken from ChEMBL document CHEMBL4513216, “Probing the Open Global Health Chemical Diversity Library for Multistage-Active Starting Points for Next-Generation Antimalarials” (ACS Infect Dis, 2020).

This data set in a line: Toxicity liver stage against HepG2, at 10uM. In kind it is cell-based. On the set-up: test concentration 10 uM, cell line HepG2-A16-CD81EGFP. The conditions noted are these: human, HepG2-A16-CD81EGFP cells; read-out: INHIBITION
Summed up:
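Uninfected HepG2-A16-CD81EGFP cells, 3 × 10^3 per well, 1536-well, plated on prespotted compound at 10 μM final, parasite-free screening media added to match infected plates; puromycin 10 μM positive, DMSO 0.5% negative; run in parallel with 48 h PbLuc assay at 37 °C, 5% CO2; viability by CellTiter-Glo luminescence, normalized to controls.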
With `O=C([C@@H]1CCO[C@@H]2CCN(CC3CC3)C[C@H]21)N1CCCCO1`, the cytotoxicity at 10 µM stood at 6.59%.

Take `CCNC(=O)NC(=O)C(C)N(C)CCOc1ccccc1C` (centres undefined): the cytotoxicity at 10 µM was found to be 3.45%.

For `CCNC(=O)C1(Cc2cc(-c3ccccc3)no2)CCCN(C)C1` (centres undefined), the cytotoxicity at 10 µM was 5.31%.

On to `CC(C)C(NC(=O)Nc1ccc(F)cc1)C(=O)N(C)C` (centres undefined), for which the cytotoxicity at 10 µM was -10.9%.

Consider `CC(C)COc1cncc(NCC(O)c2ccco2)n1` (centres undefined), for which the cytotoxicity at 10 µM is -2.85%.

With `COc1ccc2c(c1)[C@@H](CCNC(C)=O)CC(C)(C)O2`, the cytotoxicity at 10 µM is -6.33%.

Regarding `O=C(CCNc1ncccn1)NCc1csc(Br)c1`, the cytotoxicity at 10 µM is 5.15%.

Take `Cc1ccc(Oc2ncccc2C(=O)N(C)CCCN(C)C)cc1`: the cytotoxicity at 10 µM was determined as 1.73%.

As for `Cn1nc(C2CCCN(Cc3cccc(F)c3)C2)c2nccnc21` (centres undefined), the cytotoxicity at 10 µM is -3.96%.

Consider `O=C(c1ccco1)N1CC[C@@H]2O[C@H](COCC3CCOCC3)CC[C@@H]21`, for which the cytotoxicity at 10 µM is 6.8%.

With `CC(=O)N1CCC(C(=O)N2CCC(=Cc3cccc(F)c3)CC2)CC1`, the cytotoxicity at 10 µM came to 3.5%.

With `Cn1cnc2c1C(COCC1CCOCC1)CN(Cc1ccccn1)C2` (centres undefined), the cytotoxicity at 10 µM was -78.2%.

Consider `Cc1ncsc1CN1CCn2c(COCC3CC3)cnc2C1C` (centres undefined), for which the cytotoxicity at 10 µM is -1.82%.

For the compound `NC(=O)Cn1c(CO)cnc1SCc1ccccc1Cl`, the cytotoxicity at 10 µM came to 0.252%.

Regarding `COCCN1CCN(Cc2cnc(C3(C)CCCCO3)nc2)CC1` (centres undefined), the cytotoxicity at 10 µM was 1.16%.

For `c1ccc(Cc2nc(CNC3CCC4(CCNCC4)CC3)no2)cc1`, the cytotoxicity at 10 µM was -17%.

In the case of `CCN1C(=O)CCCC12CCCN(C(=O)c1ccoc1C)C2` (centres undefined), the cytotoxicity at 10 µM is -11.8%.

In the case of `CC1=Nc2c(c(=O)[nH]n2C(C)C)C(c2ccccc2)S1` (centres undefined), the cytotoxicity at 10 µM amounted to 5.53%.

For `COc1ccc(CNC(=O)c2cc3c(nc2O)CCC(C)C3)cc1` (centres undefined), the cytotoxicity at 10 µM is -6.1%.

For the compound `COc1c(CNC2CCOc3c(Cl)cccc32)c(C(C)C)nn1C` (centres undefined), the cytotoxicity at 10 µM came out at 2.25%.

In the case of `Cc1cc(C)cc(NC(=O)Nc2c(O)c3ccccc3oc2=O)c1`, the cytotoxicity at 10 µM was found to be 9.24%.

For the compound `CC(C)CN1CC[C@@H]2[C@@H]1CCN2C(=O)N1CCCC1`, the cytotoxicity at 10 µM was -1%.

Turning to `Cc1nc2cc(OCc3nc(C(=O)NC(CO)CO)co3)ccc2s1`, the cytotoxicity at 10 µM came out at 4.01%.

As to `Cc1cc(NC(=O)NCC2CCOC2)no1` (centres undefined), the cytotoxicity at 10 µM was determined as 4.43%.

Take `COC[C@@]12CCO[C@@H]1CCN(C(=O)Cc1cccc(F)c1)C2`: the cytotoxicity at 10 µM is -8.95%.

Turning to `COc1cc2nc3n(c(=O)c2cc1OC)CCN(C(=O)C1CCC1)CC3`, the cytotoxicity at 10 µM was -8.8%.

Turning to `Cc1n[nH]c(C)c1-c1nccnc1CC1CCN(S(C)(=O)=O)C1` (centres undefined), the cytotoxicity at 10 µM is -10.4%.

Regarding `Cc1cccc(N(CCC(N)=O)C(=O)c2ccnc(C)n2)c1`, the cytotoxicity at 10 µM was -8.47%.

Regarding `COc1ncc(CN2CCC3(CCNC(=O)CC3)CC2)cn1`, the cytotoxicity at 10 µM is -144%.

Turning to `OCc1cn(Cc2cccc(F)c2)nn1`, the cytotoxicity at 10 µM is 8.95%.

With `c1cnc(N2C[C@H](OCC3CCOCC3)[C@H]3COC[C@H]32)nc1`, the cytotoxicity at 10 µM was -1.92%.

In the case of `CCC(C)(NCC(=O)NC(=O)NC)c1nccs1` (centres undefined), the cytotoxicity at 10 µM came out at 7.77%.

`CCN(CC1CCOC1)C(=O)c1cn2ccc(C)cc2n1` (centres undefined): the cytotoxicity at 10 µM worked out at 1%.

In the case of `Cc1cc(CN2CCC(C3CCN(CCc4ccccc4)CC3)C2)[nH]n1` (centres undefined), the cytotoxicity at 10 µM turned out to be 9.2%.

In the case of `CCN(Cc1cccc2c1OCO2)C(=O)C(C)c1cccnc1` (centres undefined), the cytotoxicity at 10 µM is -4.84%.

`Cc1nc(C)c(C)c(N2C[C@@H](CN3CCCN(C)CC3)[C@@H](CO)C2)n1`: the cytotoxicity at 10 µM was -10.4%.

Regarding `CC1(c2ccc(Br)cc2)CC(=O)N(CCC#N)C1=O` (centres undefined), the cytotoxicity at 10 µM was 0.923%.

With `CCOC(=O)C(CO)NC(=O)CCc1cccc(OC2CCCC2)c1` (centres undefined), the cytotoxicity at 10 µM was -7.08%.

For `Cc1nc(CCCNC(=O)C2CC(=O)N(C3CCCC3)C2)sc1C` (centres undefined), the cytotoxicity at 10 µM was determined as 3.01%.
